In brackets after ≈: the same amount, converted by molar mass.
Key:
Type in all cases: functional
Mythimna separata [1] = assay: Insecticidal activity against fourth-instar larval stage of Mythimna separata (Oriental armyworm) in compound-pretreated corn leaves assessed as mortality at 0.5 mg/l at 25 +/-1degC after 4 days
Mythimna separata [2] = assay: Insecticidal activity against fourth-instar larval stage of Mythimna separata (Oriental armyworm) in compound-pretreated corn leaves assessed as mortality at 0.25 mg/l at 25 +/-1degC after 4 days
Mythimna separata [3] = assay: Insecticidal activity against fourth-instar larval stage of Mythimna separata (Oriental armyworm) in compound-pretreated corn leaves assessed as mortality at 1 mg/l at 25 +/-1degC after 4 days
Spodoptera exigua = assay: Insecticidal activity against third-instar larval stage of Spodoptera exigua in cabbage leaves assessed as mortality at 25 +/-1degC treated for 5 secs before larval infestation measured after 4 days by leaf dip method; settings: foliar, 96 h
Outline: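 Leaf-dip assay. Fresh cabbage leaf disks (1.8 cm diameter) were dipped in test solution for 5 s before larvae were added. LC50 was calculated by Finney probit analysis of the mortality regression lines.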

Plutella xylostella = assay: Insecticidal activity against larvae of Plutella xylostella (diamondback moth) in cabbage leaves assessed as mortality at 25 +/-1degC treated for 5 secs before larval infestation measured after 4 days by leafdip method; settings: 96 h
Outline: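 Leaf-dip assay. Cabbage leaf disks (1.8 cm diameter) were dipped in test solution for 5 s, air-dried, and placed in tubes lined with filter paper. Ten second-instar larvae were added per tube. Percent mortality was read 4 days after treatment, in triplicate. LC50 was derived by Finney probit analysis of the mortality regression lines.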

Mythimna separata [4] = assay: Insecticidal activity against fourth-instar larval stage of Mythimna separata (Oriental armyworm) in compound-pretreated corn leaves assessed as mortality at 2.5 mg/l at 25 +/-1degC after 4 days
Culex pipiens pallens [5] = assay: Insecticidal activity against fourth-instar larval stage of Culex pipiens pallens (mosquito) assessed as mortality at 0.01 mg/l at 25 +/-1degC after 8 days; settings: 192 h
Outline: (§1)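 Compounds dissolved in acetone, then diluted with distilled water to the test concentrations. Twenty fourth-instar larvae were placed in 10 mL of each test solution and reared for 8 days. Mortality was scored on a 0–100 scale, where 0 is no activity and 100 is total kill.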

Mythimna separata [6] = assay: Insecticidal activity against fourth-instar larval stage of Mythimna separata (Oriental armyworm) in compound-pretreated corn leaves assessed as mortality at 40 mg/l at 25 +/-1degC after 4 days
Mythimna separata [7] = assay: Insecticidal activity against fourth-instar larval stage of Mythimna separata (Oriental armyworm) in compound-pretreated corn leaves assessed as mortality at 50 mg/l at 25 +/-1degC after 4 days
Culex pipiens pallens [8] = assay: Insecticidal activity against fourth-instar larval stage of Culex pipiens pallens (mosquito) assessed as mortality at 2.5 mg/l at 25 +/-1degC after 8 days; settings: 192 h; outline: as §1
Mythimna separata [9] = assay: Insecticidal activity against fourth-instar larval stage of Mythimna separata (Oriental armyworm) in compound-pretreated corn leaves assessed as mortality at 200 mg/l at 25 +/-1degC after 4 days
Culex pipiens pallens [10] = assay: Insecticidal activity against fourth-instar larval stage of Culex pipiens pallens (mosquito) assessed as mortality at 1 mg/l at 25 +/-1degC after 8 days; settings: 192 h; outline: as §1
Mythimna separata [11] = assay: Insecticidal activity against fourth-instar larval stage of Mythimna separata (Oriental armyworm) in compound-pretreated corn leaves assessed as mortality at 100 mg/l at 25 +/-1degC after 4 days
Culex pipiens pallens [12] = assay: Insecticidal activity against fourth-instar larval stage of Culex pipiens pallens (mosquito) assessed as mortality at 5 mg/l at 25 +/-1degC after 8 days; settings: 192 h; outline: as §1
Culex pipiens pallens [13] = assay: Insecticidal activity against fourth-instar larval stage of Culex pipiens pallens (mosquito) assessed as mortality at 0.005 mg/l at 25 +/-1degC after 8 days; settings: 192 h; outline: as §1
Culex pipiens pallens [14] = assay: Insecticidal activity against fourth-instar larval stage of Culex pipiens pallens (mosquito) assessed as mortality at 0.0025 mg/l at 25 +/-1degC after 8 days; settings: 192 h; outline: as §1

Row | Structure (SMILES) | mortality at 0.5 µg/mL (Mythimna separata [1]) [%] | mortality at 0.25 µg/mL (Mythimna separata [2]) [%] | mortality at 1 µg/mL (Mythimna separata [3]) [%] | mortality at 0.01 µg/mL (Culex pipiens pallens [5]) [%] | mortality at 0.005 µg/mL (Culex pipiens pallens [13]) [%] | also measured
1 | O=C(NC(=O)N(SNc1ccc(C(F)(F)F)cc1)c1ccc(C(F)(F)F)cc1)c1c(F)cccc1F | 80 | 45 | 100 |  |  | 
2 | O=C(NC(=O)N(SN(C(=O)NC(=O)c1c(F)cccc1F)c1ccc(OC(F)(F)F)cc1)c1ccc(OC(F)(F)F)cc1)c1ccccc1Cl | 95 | 50 | 100 |  |  | LC50 (Spodoptera exigua): 31.4 µg/mL (≈ 42 µM); LC50 (Plutella xylostella): 40.1 µg/mL (≈ 53.6 µM)
3 | O=C(NC(=O)N(SN(C(=O)NC(=O)c1c(F)cccc1F)c1ccc(Cl)cc1)c1ccc(Cl)cc1)c1c(F)cccc1F | 85 | 25 | 100 |  |  | 
4 | O=C(NC(=O)N(SN(C(=O)NC(=O)c1c(F)cccc1F)c1ccc(OC(F)(F)F)cc1)c1ccc(OC(F)(F)F)cc1)c1c(F)cccc1F | 55 | 20 | 100 |  |  | 
5 | O=C(NC(=O)N(SSN(C(=O)NC(=O)c1ccccc1Cl)c1ccc(OC(F)(F)F)cc1)c1ccc(OC(F)(F)F)cc1)c1ccccc1Cl | 60 | 10 | 85 |  |  | mortality at 2.5 µg/mL (Mythimna separata [4]): 100%
6 | O=C(NC(=O)N(SSN(C(=O)NC(=O)c1c(F)cccc1F)c1ccc(OC(F)(F)F)cc1)c1ccc(OC(F)(F)F)cc1)c1ccccc1Cl | 40 | 0 | 100 |  |  | 
7 | O=C(NC(=O)N(SSN(C(=O)NC(=O)c1c(F)cccc1F)c1ccc(OC(F)(F)F)cc1)c1ccc(OC(F)(F)F)cc1)c1c(F)cccc1F | 50 | 20 | 100 |  |  | 
8 | O=C(NC(=O)N(SNc1ccc(OC(F)(F)F)cc1)c1ccc(OC(F)(F)F)cc1)c1c(F)cccc1F | 90 | 40 | 100 |  |  | 
9 | O=C(NC(=O)N(SNc1ccc(Cl)cc1)c1ccc(Cl)cc1)c1c(F)cccc1F | 70 | 0 | 100 |  |  | 
10 | O=C(NC(=O)N(SSNc1ccc(C(F)(F)F)cc1)c1ccc(C(F)(F)F)cc1)c1ccccc1Cl | 60 | 0 | 70 |  |  | mortality at 2.5 µg/mL (Mythimna separata [4]): 100%
11 | O=C(NC(=O)N(SSNc1ccc(OC(F)(F)F)cc1)c1ccc(OC(F)(F)F)cc1)c1ccccc1Cl | 60 | 30 | 100 |  |  | 
12 | O=C(NC(=O)N(SSNc1ccc(OC(F)(F)F)cc1)c1ccc(OC(F)(F)F)cc1)c1c(F)cccc1F | 90 | 30 | 100 |  |  | 
13 | O=C(NC(=O)N(SSNc1ccc(C(F)(F)F)cc1)c1ccc(C(F)(F)F)cc1)c1c(F)cccc1F | 70 | 10 | 100 |  |  | 
14 | CCOC(=O)CCN(Cc1ccccc1)SN(C(=O)NC(=O)c1c(F)cccc1F)c1ccc(OC(F)(F)F)cc1 |  |  | 100 | 100 |  | mortality at 40 µg/mL (Mythimna separata [6]): 0.0025%
15 | CCOC(=O)CCN(Cc1ccccc1)SN(C(=O)NC(=O)c1c(F)cccc1F)c1ccccc1 |  |  |  |  |  | mortality at 50 µg/mL (Mythimna separata [7]): 30%; mortality at 2.5 µg/mL (Culex pipiens pallens [8]): 60%; mortality at 200 µg/mL (Mythimna separata [9]): 70%; mortality at 1 µg/mL (Culex pipiens pallens [10]): 20%; mortality at 100 µg/mL (Mythimna separata [11]): 40%; mortality at 5 µg/mL (Culex pipiens pallens [12]): 100%
16 | CCOC(=O)CCN(Cc1ccccc1)SN(C(=O)NC(=O)c1c(F)cccc1F)c1ccc(Cl)cc1 | 50 | 30 | 100 | 60 | 0 | 
17 | O=C(NC(=O)N(SN1CCCCC1)c1ccc(OC(F)(F)F)cc1)c1c(F)cccc1F | 100 | 50 | 100 | 100 | 100 | mortality at 0.0025 µg/mL (Culex pipiens pallens [14]): 75%
18 | CCN(CC)SN(C(=O)NC(=O)c1c(F)cccc1F)c1ccccc1 |  |  |  |  |  | mortality at 50 µg/mL (Mythimna separata [7]): 20%; mortality at 2.5 µg/mL (Culex pipiens pallens [8]): 100%; mortality at 200 µg/mL (Mythimna separata [9]): 70%; mortality at 1 µg/mL (Culex pipiens pallens [10]): 30%; mortality at 100 µg/mL (Mythimna separata [11]): 40%; mortality at 5 µg/mL (Culex pipiens pallens [12]): 100%
19 | CCN(CC)SN(C(=O)NC(=O)c1c(F)cccc1F)c1ccc(Cl)cc1 | 70 | 20 | 100 | 100 | 10 | mortality at 0.0025 µg/mL (Culex pipiens pallens [14]): 10%
20 | CCN(CC)SN(C(=O)NC(=O)c1c(F)cccc1F)c1ccc(OC(F)(F)F)cc1 | 100 | 60 | 100 | 100 | 100 | mortality at 0.0025 µg/mL (Culex pipiens pallens [14]): 40%
21 | O=C(NC(=O)N(SN1CCOCC1)c1ccc(OC(F)(F)F)cc1)c1c(F)cccc1F | 100 | 80 | 100 | 100 | 100 | mortality at 0.0025 µg/mL (Culex pipiens pallens [14]): 20%; LC50 (Spodoptera exigua): 21.4 µg/mL (≈ 44.9 µM); LC50 (Plutella xylostella): 45.1 µg/mL (≈ 94.5 µM)
22 | O=C(NC(=O)N(SN1CCOCC1)c1ccc(Cl)cc1)c1c(F)cccc1F | 100 | 80 | 100 | 100 | 30 | mortality at 0.0025 µg/mL (Culex pipiens pallens [14]): 0%
23 | O=C(NC(=O)N(SN1CCCCC1)c1ccccc1)c1c(F)cccc1F |  |  |  |  |  | mortality at 50 µg/mL (Mythimna separata [7]): 0%; mortality at 2.5 µg/mL (Culex pipiens pallens [8]): 70%; mortality at 200 µg/mL (Mythimna separata [9]): 90%; mortality at 1 µg/mL (Culex pipiens pallens [10]): 0%; mortality at 100 µg/mL (Mythimna separata [11]): 40%; mortality at 5 µg/mL (Culex pipiens pallens [12]): 100%
24 | O=C(NC(=O)N(SN1CCCCC1)c1ccc(Cl)cc1)c1c(F)cccc1F | 100 | 20 | 100 | 90 | 0 | mortality at 0.0025 µg/mL (Culex pipiens pallens [14]): 0%
25 | O=C(NC(=O)c1c(F)cccc1F)Nc1ccc(Cl)cc1 [DIFLUBENZURON] | 100 | 45 | 100 | 100 | 50 | mortality at 0.0025 µg/mL (Culex pipiens pallens [14]): 10%
26 | O=C(NC(=O)c1ccccc1Cl)Nc1ccc(OC(F)(F)F)cc1 [TRIFLUMURON] | 40 | 20 | 95 |  |  | LC50 (Spodoptera exigua): 12 µg/mL (≈ 33.5 µM); mortality at 2.5 µg/mL (Mythimna separata [4]): 100%; LC50 (Plutella xylostella): 49.3 µg/mL (≈ 137 µM)
